ChEMBL document CHEMBL3779876, “Synthesis and biological evaluation of novel 2,3-dihydrochromeno[3,4-d]imidazol-4(1H)-one derivatives as potent anticancer cell proliferation and migration agents” (Eur J Med Chem, 2016)

What was measured:
[1] = Growth inhibition of human U87MG cells assessed as cell viability after 72 hrs by MTT assay; type: functional, cell-based, U-87MG ATCC; details: U-87 MG
How it was run: (§1)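 Cells were grown in DMEM or RPMI with 10% FBS and 1% penicillin/streptomycin at 37 °C, 5% CO2. They were seeded at 2000–3000 cells, rested 24 h, then exposed to a range of concentrations for 72 h. MTT (5 mg/mL stock) was added for 2–4 h at 37 °C and formazan dissolved in DMSO. A570 was read and IC50 calculated; triplicate wells, three separate experiments.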

[2] = Growth inhibition of human PC3 cells assessed as cell viability after 72 hrs by MTT assay; type: functional, cell-based; details: PC-3, 72 h; how it was run: as §1
[3] = Growth inhibition of human HCT116 cells assessed as cell viability after 72 hrs by MTT assay; type: functional, cell-based; details: HCT-116, 72 h; how it was run: as §1

Row | Structure (SMILES) | IC50 [1] | IC50 [2] | IC50 [3]
1 | CS(=O)(=O)c1ccc(-c2ccc3oc(=O)c4[nH]c(=O)n(-c5ccc(CC#N)cc5)c4c3c2)cc1 | 39.7 µM | 29.6 µM | 
2 | Cc1ccccc1-n1c(=O)[nH]c2c(=O)oc3ccc(-c4cccnc4)cc3c21 | > 40 µM | > 40 µM | > 40 µM
3 | Nc1cccc(-c2ccc3oc(=O)c4[nH]c(=O)n(-c5ccccc5)c4c3c2)c1 | > 40 µM | > 40 µM | 
4 | O=c1oc2ccc(-c3cccc(NS(=O)(=O)c4ccc(F)cc4)c3)cc2c2c1[nH]c(=O)n2-c1ccccc1 | > 40 µM | > 40 µM | > 40 µM
5 | CC(C)(C#N)c1ccc(-n2c(=O)[nH]c3c(=O)oc4ccc(-c5cnc6ccccc6c5)cc4c32)cc1 | 33.4 µM | 19.8 µM | 20.4 µM
6 | Cc1ccccc1-n1c(=O)[nH]c2c(=O)oc3ccc(-c4ccncc4)cc3c21 | > 40 µM | > 40 µM | > 40 µM
7 | O=c1oc2ccc(-c3cccnc3)cc2c2c1[nH]c(=O)n2-c1ccccc1 | > 40 µM | > 40 µM | 
8 | CC(C)(C#N)c1ccc(-n2c(=O)[nH]c3c(=O)oc4ccc(-c5cccnc5)cc4c32)cc1 | 25.6 µM | 38.2 µM | 
9 | COc1ccc(-n2c(=O)[nH]c3c(=O)oc4ccc(-c5ccncc5)cc4c32)cc1 | > 40 µM | > 40 µM | > 40 µM
10 | O=c1oc2ccc(-c3ccncc3)cc2c2c1[nH]c(=O)n2-c1ccccc1 | 38.7 µM |  | 
11 | N#CCc1ccc(-n2c(=O)[nH]c3c(=O)oc4ccc(-c5ccccc5)cc4c32)cc1 | 31.4 µM | 35.3 µM | > 40 µM
12 | CC(C)(C#N)c1ccc(-n2c(=O)[nH]c3c(=O)oc4ccc(-c5ccncc5)cc4c32)cc1 | 28.6 µM | 29 µM | 
13 | Cc1ccccc1-c1ccc2oc(=O)c3[nH]c(=O)n(-c4ccc(CC#N)cc4)c3c2c1 | > 40 µM | > 40 µM | > 40 µM
14 | O=c1oc2ccc(-c3cnc4ccccc4c3)cc2c2c1[nH]c(=O)n2-c1ccccc1 | 35.6 µM | 34 µM | 31.5 µM
